A number with no mark means an inactive call. Inconclusive results are not listed. Activity calls are given as the source filed them.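 The calls were made as follows, unless noted: active = viability at or below 27.92% in each of two runs, the all-compound median minus 4 SD; inconclusive = no clear call, values can overlap the other calls; inactive = the rest.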
How the values were obtained:
[1] = OD615 S. cerevisiae growth inhibition, permissive medium, pilot counter-assay, permissive growth control for S. cerevisiae lifespan shortening project (AID 705;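 active = growth inhibition above 25% in both replicates, a cutoff set 3 SD above the mean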); conditions: OD615, 24 h, at 10 µM, active compounds read high
Method in brief: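 assay system = Saccharomyces cerevisiae strain carrying genetically modified DeaD replicative-lifespan system | technique = absorbance (optical density) at 615 nm | buffer or medium = permissive raffinose/galactose medium | timing = cells pre-grown 4 h, then 24 h compound exposure, 30 °C humidified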

[2] = Restrictive medium S. cerevisiae growth inhibition, OD615, pilot screen of yeast lifespan reduction project, restrictive growth control (AID 706;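 active = growth inhibition above a set limit, 3 SD over mean compound inhibition, in both replicates, cut at about 43% in these data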;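 also: modified DeaD lifespan yeast strain shifted to restrictive glucose medium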); conditions: OD615, 48 h, at 10 µM, active compounds read high
Method in brief: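 System: modified S. cerevisiae. Buffer or medium: CSMM-D glucose medium. Incubation: 4 h pre-growth plus 48 h compound exposure, 30 °C. Detection: absorbance (optical density) measured at 615 nm.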

[3] = viability gain of MRP-1-high H69AR cells under doxorubicin, pilot screen, MRP-1 activator project, CellTiter-Glo, duplicate (AID 807;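 active = viability increase at or above a cutoff of the median across tested compounds plus 3 SD, cut at about 8.5% in these data, passing the limit was not always enough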;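 also: compound pretreatment 18-22 h then 72 h combined with doxorubicin; 0% = doxorubicin alone and 100% = vehicle without doxorubicin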); conditions: H69AR viability with doxorubicin, CellTiter-Glo luminescence; at 10 µM; active compounds read high
[4] = growth suppression of beta-catenin knockout HCT116, pilot screen, human colon tumor cells (AID 823;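 active = cell viability at or below a set limit in both duplicate runs, the limit being the all-compound median minus 4 SD, cut at about 23% in these data, passing the limit was not always enough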;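 also: 0% = wells killed by 20 µM Hyamine and 100% = untreated DMSO cell wells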); conditions: CellTiter-Glo, 60 h, at 10 µM, active compounds read low
[5] = growth suppression of PTEN-deleted HCT116, pilot screen, cell-based, HCT116 clonal line, CellTiter-Glo (AID 824); conditions: 60 h, at 10 µM, active compounds read low;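 also: 0% = 20 µM Hyamine control and 100% = vehicle cell control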
[6] = inhibitors of the yeast RAM network, pilot screen, dse1pr::URA3 reporter, 5-FOA selection (AID 869;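 active = inhibition over a set limit, the all-compound mean plus 3 SD, in both replicate runs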;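 also: 0% = DMSO wells with no growth and 100% = 10 µM 1-NA-PP1 with full growth; RAM network block rescues cells from 5-FOA so hits raise OD615 growth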); conditions: S. cerevisiae dse1pr::URA3 5-FOA growth, OD615, 2 d; at 10 µM; active compounds read high; strain carries analog-sensitive mutant Cbk1 kinase
[7] = RAM signaling pathway blockade in yeast – S. cerevisiae, Pdr1DBD-CYC8 efflux-inhibited sensitized strain, primary screen (AID 1298;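 active = RAM network inhibition above 8.4% in each of two replicates, 3 SD over the compound average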;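 also: 0% = DMSO untreated cells without growth and 100% = 10 µM 1-NA-PP1 full growth; higher means more yeast growth rescued from 5-FOA killing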); conditions: S. cerevisiae cbk1-as DSE1-URA3 strain, 5-FOA growth OD615, 2 d; at 50 µM; active compounds read high

Which growth inhibition [1] does the source give for CCOC(=O)N1CCN(C(=O)Cn2ncc3ccccc32)CC1 here?
Its growth inhibition is -14.3%.

And the growth inhibition [2]?
Its growth inhibition is -4.71%.

What about the viability increase [3] of the same molecule?
The viability increase was -1.62%.

And the viability [4]?
The viability was 105%.

What about the viability [5] of the same molecule?
The viability was 89.4%.

And the inhibition [6]?
Its inhibition is 3.38%.

And the RAM network inhibition [7]?
Its RAM network inhibition is 2.51%.

With Fc1cccc(Cl)c1CSc1nnnn1-c1ccc2c(c1)OCO2 as the molecule, how does the growth inhibition [1] read?
The growth inhibition was 3.1%.

What about the growth inhibition [2] of the same molecule?
The growth inhibition was 17.6%.

What about the viability increase [3] of the same molecule?
Its viability increase is -5.87%.

And the viability [4]?
The viability was 55.7%.

And the viability [5]?
The viability was 46.4%.

What about the inhibition [6] of the same molecule?
The inhibition was 1.1%.

What about the RAM network inhibition [7] of the same molecule?
The RAM network inhibition was 10.2%.

For Cc1c(C(=O)N2CCN(C(=O)c3ccco3)CC2)sc2nc(-c3ccc(F)cc3)cn12, which growth inhibition [1] is on record?
The growth inhibition was -0.195%.

And the growth inhibition [2]?
The growth inhibition was 3.62%.

What about the viability increase [3] of the same molecule?
The viability increase was -2.53%.

And the viability [4]?
Its viability is 91.8%.

And the viability [5]?
Its viability is 89.3%.

What about the inhibition [6] of the same molecule?
The inhibition was 0.195%.

What about the RAM network inhibition [7] of the same molecule?
The RAM network inhibition was 3.7%.

For CC1=C(C(=O)OCc2ccccc2)C(c2ccc(N3CCOCC3)cc2)NC(=O)N1 (stereo unspecified), which growth inhibition [1] is on record?
Its growth inhibition is -6.21%.

And the growth inhibition [2]?
The growth inhibition was -3.42%.

What about the viability increase [3] of the same molecule?
Its viability increase is 0.5%.

And the viability [4]?
The viability was 100%.

And the viability [5]?
Its viability is 98.9%.

And the inhibition [6]?
Its inhibition is 0.99%.

What about the RAM network inhibition [7] of the same molecule?
The RAM network inhibition was 4.42%.

Which results are given for CCc1nnc(NC(=O)CCN2C(=O)CCC2=O)s1?
growth inhibition [1]: 4.12%; growth inhibition [2]: 5.96%; viability increase [3]: 0.69%; viability [4]: 97.3%; viability [5]: 93.6%; inhibition [6]: 0.52%; RAM network inhibition [7]: 3.17%

Which growth inhibition [1] does the source give for COCCOC(=O)C1=C(C)NC(=O)NC1c1ccc(OC(=O)c2ccco2)c(OC)c1 (stereo unspecified) here?
The growth inhibition was 7.03%.

And the growth inhibition [2]?
The growth inhibition was -14.5%.

What about the viability increase [3] of the same molecule?
Its viability increase is -2.68%.

What about the viability [4] of the same molecule?
The viability was 97.8%.

What about the viability [5] of the same molecule?
The viability was 92.7%.

And the inhibition [6]?
The inhibition was 2.5%.

And the RAM network inhibition [7]?
Its RAM network inhibition is 4.12%.

With COc1ccc(S(=O)(=O)N2CCN(C)CC2)cc1Br as the molecule, how does the growth inhibition [1] read?
Its growth inhibition is -1.05%.

What about the growth inhibition [2] of the same molecule?
The growth inhibition was 9.22%.

What about the viability increase [3] of the same molecule?
The viability increase was -2.75%.

And the viability [4]?
The viability was 95%.

And the viability [5]?
Its viability is 92%.

And the inhibition [6]?
Its inhibition is 1.01%.

What about the RAM network inhibition [7] of the same molecule?
Its RAM network inhibition is -0.01%.

For CCCCCCc1c(O)nc(SCC(=O)O)[nH]c1=O, which growth inhibition [1] is on record?
The growth inhibition was 5.63%.

What about the growth inhibition [2] of the same molecule?
Its growth inhibition is 13.4%.

What about the viability increase [3] of the same molecule?
Its viability increase is 0.25%.

And the viability [4]?
The viability was 108%.

And the viability [5]?
Its viability is 101%.

What about the inhibition [6] of the same molecule?
The inhibition was 2.51%.

And the RAM network inhibition [7]?
The RAM network inhibition was -0.58%.

Which results are given for COc1cccc(-n2c(Cc3cc(=O)[nH]c(=O)[nH]3)nnc2SCc2cccnc2)c1?
growth inhibition [1]: -7.23%; growth inhibition [2]: -2.88%; viability increase [3]: 0.52%; viability [4]: 106%; viability [5]: 102%; inhibition [6]: 0%; RAM network inhibition [7]: 0.9%

With O=C(c1ccccc1F)N1CCN=C1SCc1cccnc1 as the molecule, how does the growth inhibition [1] read?
The growth inhibition was -22.1%.

What about the growth inhibition [2] of the same molecule?
The growth inhibition was 1.65%.

And the viability increase [3]?
Its viability increase is -1.2%.

What about the viability [4] of the same molecule?
Its viability is 96.8%.

What about the viability [5] of the same molecule?
Its viability is 99.8%.

And the inhibition [6]?
The inhibition was 0.695%.

And the RAM network inhibition [7]?
Its RAM network inhibition is 4.47%.

Which results are given for COCCn1c(C)cc(C(=O)CSc2nnc3ccccn23)c1C?
growth inhibition [1]: 8.47%; growth inhibition [2]: 3.52%; viability increase [3]: -1.95%; viability [4]: 98.8%; viability [5]: 91.7%; inhibition [6]: 0.76%; RAM network inhibition [7]: 2.51%

Which growth inhibition [1] does the source give for O=C(Nc1nc2c(s1)CCCC2)c1ccc(Br)o1 here?
The growth inhibition was 6.52%.

And the growth inhibition [2]?
Its growth inhibition is -10.8%.

What about the viability increase [3] of the same molecule?
The viability increase was -4.11%.

What about the viability [4] of the same molecule?
Its viability is 62.4%.

What about the viability [5] of the same molecule?
Its viability is 64.6%.

And the inhibition [6]?
The inhibition was 1.8%.

And the RAM network inhibition [7]?
Its RAM network inhibition is 4.86%.

Which growth inhibition [1] does the source give for N#Cc1nc(COc2ccc(Br)cc2)oc1N1CCCCCC1 here?
Its growth inhibition is -13.1%.

And the growth inhibition [2]?
Its growth inhibition is 3.57%.

What about the viability increase [3] of the same molecule?
Its viability increase is 4.39%.

And the viability [4]?
The viability was 62.4%.

What about the viability [5] of the same molecule?
Its viability is 67.5%.

What about the inhibition [6] of the same molecule?
Its inhibition is 2.33%.

What about the RAM network inhibition [7] of the same molecule?
The RAM network inhibition was 7.31%.

Which results are given for Cn1c(NC(=O)CC2CCCCC2)cc(=O)n(C)c1=O?
growth inhibition [1]: -14%; growth inhibition [2]: -21.6%; viability increase [3]: -0.04%; viability [4]: 93.3%; viability [5]: 87%; inhibition [6]: 0.43%; RAM network inhibition [7]: -0.37%

Which results are given for Cn1c(Cn2c(=O)sc3ccccc32)nnc1SCC(=O)N1CCN(c2ccccc2)CC1?
growth inhibition [1]: 0.845%; growth inhibition [2]: 24.3%; viability increase [3]: -0.95%; viability [4]: 100%; viability [5]: 96.6%; inhibition [6]: 0.04%; RAM network inhibition [7]: 3.66%

Which results are given for c1ccc(N2CCOCC2)c(Nc2nc3ccccc3n3cnnc23)c1?
growth inhibition [1]: -8.77%; growth inhibition [2]: -1.25%; viability increase [3]: -2.57%; viability [4]: 66.3%; viability [5]: 49.1%; inhibition [6]: 1.02%; RAM network inhibition [7]: 9.05%

With COCc1cc(CN2CCCC2)c(O)c2ncccc12 as the molecule, how does the growth inhibition [1] read?
Its growth inhibition is -11.1%.

What about the growth inhibition [2] of the same molecule?
Its growth inhibition is -11.6%.

What about the viability increase [3] of the same molecule?
Its viability increase is 0.15%.

And the viability [4]?
The viability was 8.07% (active).

And the viability [5]?
Its viability is 11.3% (active).

And the inhibition [6]?
Its inhibition is -0.255%.

What about the RAM network inhibition [7] of the same molecule?
The RAM network inhibition was 5.55%.

Which results are given for Cn1c(NC(=O)Cc2cccs2)cc(=O)n(C)c1=O?
growth inhibition [1]: 5.64%; growth inhibition [2]: 5.55%; viability increase [3]: -0.45%; viability [4]: 105%; viability [5]: 101%; inhibition [6]: 1.26%; RAM network inhibition [7]: -2.37%

Source: PubChem BioAssay
